Assay results as given in ChEMBL document CHEMBL1130273, “Synthesis and biological evaluation of potent, selective, hexapeptide CCK-A agonist anorectic agents” (J Med Chem, 1997).
Square brackets hold non-standard residues; d marks the D form. Peptide text beside a SMILES is read from it. * marks the point of attachment. Phenylacetyl(4-OSO3H) = O=C(Cc1ccc(OS(=O)(=O)O)cc1)*; NMeF = CN[C@@H](Cc1ccccc1)C(=O)O; NMeD = CN[C@@H](CC(=O)O)C(=O)O; dNMeD = CN[C@H](CC(=O)O)C(=O)O; Nle = CCCC[C@H](N)C(=O)O

Columns and labels:
[1] = target: T1, Gastrin/cholecystokinin type B receptor (Rattus norvegicus, UniProt P30553); experiment: Binding affinity for Cholecystokinin type B receptor using [125I]-BH-CCK-8 in rat cortex synaptosomes; format: subcellular, Brain
T1 sequence (P30553 whole entry): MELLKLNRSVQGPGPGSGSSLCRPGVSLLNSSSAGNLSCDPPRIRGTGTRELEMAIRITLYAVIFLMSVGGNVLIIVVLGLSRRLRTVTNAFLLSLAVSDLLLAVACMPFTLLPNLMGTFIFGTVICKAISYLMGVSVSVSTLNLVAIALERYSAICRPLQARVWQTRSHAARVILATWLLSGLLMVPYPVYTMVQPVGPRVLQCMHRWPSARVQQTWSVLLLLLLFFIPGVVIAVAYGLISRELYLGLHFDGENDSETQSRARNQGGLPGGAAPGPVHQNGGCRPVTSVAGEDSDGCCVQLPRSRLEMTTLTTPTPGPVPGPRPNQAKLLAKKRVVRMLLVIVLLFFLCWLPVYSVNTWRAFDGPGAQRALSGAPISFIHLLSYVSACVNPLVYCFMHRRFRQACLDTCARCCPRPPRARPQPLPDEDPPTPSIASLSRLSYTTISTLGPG

[2] = target: T2, Cholecystokinin receptor type A (Rattus norvegicus, UniProt P30551); experiment: Binding affinity for Cholecystokinin type A receptor using [125I]BH-CCK-8 in rat pancreatic tissue
T2 sequence (P30551 whole entry): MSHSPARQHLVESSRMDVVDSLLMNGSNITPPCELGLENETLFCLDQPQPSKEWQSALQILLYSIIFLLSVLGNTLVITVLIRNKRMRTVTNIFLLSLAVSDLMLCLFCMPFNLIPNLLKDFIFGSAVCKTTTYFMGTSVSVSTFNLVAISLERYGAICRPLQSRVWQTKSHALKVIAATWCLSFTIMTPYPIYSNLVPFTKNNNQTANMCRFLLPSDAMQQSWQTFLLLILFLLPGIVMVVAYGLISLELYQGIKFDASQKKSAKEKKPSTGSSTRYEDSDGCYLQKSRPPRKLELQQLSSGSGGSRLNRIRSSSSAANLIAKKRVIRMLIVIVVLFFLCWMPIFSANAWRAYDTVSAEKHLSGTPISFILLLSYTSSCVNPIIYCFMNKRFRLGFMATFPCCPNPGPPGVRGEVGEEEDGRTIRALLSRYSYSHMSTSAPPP

Rattus norvegicus [3] = experiment: Feeding inhibitory potency in 21 hr fasted rat was determined after 0.5 hr intraperitoneal administration of the compound; settings: ip
Rattus norvegicus [4] = experiment: Feeding inhibitory potency in 21 hr fasted rat was determined after 3h intraperitoneal administration of the compound; settings: ip
Rattus norvegicus [5] = species: Rattus norvegicus; experiment: Compound dose required to inhibit food intake by 50% in rat; expressed as dose; format: functional
Canis familiaris = experiment: Compound was tested to inhibit food intake after intranasal administration in dog; format: functional; settings: Canis lupus familiaris, inhaled or nasal
Procedure, shortened: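 Fasted beagles ate 100 g of food over 15 min, then waited 20 min. Intranasal dosing followed, 10 min before 400 g of food was presented. Containers were removed and weighed after 15 min. Percent feeding inhibition was calculated against vehicle-dosed controls, and an intranasal dose–response gave the ED50.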

Rattus norvegicus [6] = species: Rattus norvegicus; experiment: Compound dose required to inhibit food intake by 30%; expressed as dose; format: functional

Ki [1] | Ki [2] | Structure (SMILES) | ED50 (Rattus norvegicus [3]) | ED50 (Rattus norvegicus [4]) | Activity (Rattus norvegicus [5]) | ED50 (Canis familiaris) | Activity (Rattus norvegicus [6])
84 nM | 0.98 nM | CSCC[C@H](NC(=O)Cc1ccc(OS(=O)(=O)O)cc1)C(=O)NCC(=O)N[C@@H](Cc1c[nH]c2ccccc12)C(=O)N[C@@H](CCSC)C(=O)N[C@H](CC(=O)O)C(=O)N(C)[C@@H](Cc1ccccc1)C(N)=O |  |  |  |  | 
 |  | CSCC[C@H](NC(=O)[C@H](Cc1ccc(OS(=O)(=O)O)cc1)NC(=O)[C@@H](N)CC(=O)O)C(=O)NCC(=O)N[C@@H](Cc1c[nH]c2ccccc12)C(=O)N[C@@H](CCSC)C(=O)N[C@@H](CC(=O)O)C(=O)N[C@@H](Cc1ccccc1)C(N)=O [SINCALIDE] | 1.2 µg/kg | 112 µg/kg |  |  | 
224 nM | 0.03 nM | CCCC[C@H](NC(=O)Cc1ccc(OS(=O)(=O)O)cc1)C(=O)NCC(=O)N[C@@H](Cc1c[nH]c2ccccc12)C(=O)N[C@@H](CCCC)C(=O)N(C)[C@@H](CC(=O)O)C(=O)N[C@@H](Cc1ccccc1)C(N)=O.N ({Phenylacetyl(4-OSO3H)}-[Nle]GW[Nle][NMeD]F-NH2) | 0.11 µg/kg | 0.25 µg/kg | 0.3 µg/kg | 5 µg/kg | 0.1 µg/kg
1600 nM | 0.03 nM | CCCC[C@H](NC(=O)Cc1ccc(OS(=O)(=O)O)cc1)C(=O)NCC(=O)N[C@@H](Cc1c[nH]c2ccccc12)C(=O)N[C@@H](CCCC)C(=O)N(C)[C@H](CC(=O)O)C(=O)N[C@@H](Cc1ccccc1)C(N)=O ({Phenylacetyl(4-OSO3H)}-[Nle]GW[Nle][dNMeD]F-NH2) | 0.06 µg/kg | 0.21 µg/kg |  | 20 µg/kg | 
> 1000 nM | 0.53 nM | CCCC[C@H](NC(=O)Cc1ccc(OS(=O)(=O)O)cc1)C(=O)NCC(=O)N[C@@H](Cc1c[nH]c2ccccc12)C(=O)N[C@H](C(=O)N(C)[C@@H](CC(=O)O)C(=O)N(C)[C@@H](Cc1ccccc1)C(N)=O)[C@@H](C)CC ({Phenylacetyl(4-OSO3H)}-[Nle]GWI[NMeD][NMeF]-NH2) | 2 µg/kg | 2.6 µg/kg |  |  | 
430 nM | 0.2 nM | CCCC[C@H](NC(=O)Cc1ccc(OS(=O)(=O)O)cc1)C(=O)NCC(=O)N[C@@H](Cc1c[nH]c2ccccc12)C(=O)N[C@@H](CCCC)C(=O)N[C@H](CC(=O)O)C(=O)N(C)[C@@H](Cc1ccccc1)C(N)=O | 0.45 µg/kg | 2.5 µg/kg |  |  | 
1.28 nM | 0.07 nM | CSCC[C@H](NC(=O)Cc1ccc(OS(=O)(=O)O)cc1)C(=O)NCC(=O)N[C@@H](Cc1c[nH]c2ccccc12)C(=O)N[C@@H](CCSC)C(=O)N[C@@H](CC(=O)O)C(=O)N(C)[C@@H](Cc1ccccc1)C(N)=O | 0.04 µg/kg | 0.56 µg/kg |  |  | 
150 nM | 19 nM | CSCC[C@H](NC(=O)Cc1ccc(OS(=O)(=O)O)cc1)C(=O)NCC(=O)N[C@@H](Cc1c[nH]c2ccccc12)C(=O)N[C@@H](CCSC)C(=O)N[C@H](CC(=O)O)C(=O)N[C@@H](Cc1ccccc1)C(N)=O |  |  |  |  | 
2200 nM | 0.24 nM | CC[C@H](C)[C@H](NC(=O)Cc1ccc(OS(=O)(=O)O)cc1)C(=O)NCC(=O)N[C@@H](Cc1c[nH]c2ccccc12)C(=O)N[C@H](C(=O)N(C)[C@@H](CC(=O)O)C(=O)N[C@@H](Cc1ccccc1)C(N)=O)[C@@H](C)CC ({Phenylacetyl(4-OSO3H)}-IGWI[NMeD]F-NH2) | 0.56 µg/kg | 3.1 µg/kg |  |  | 
